# Experimental data as given in ChEMBL document CHEMBL4196137, “Abyssomicin Monomers and Dimers from the Marine-Derived Streptomyces koyangensis SCSIO 5802” (J Nat Prod, 2018).
# Experiments:
# Herpesviridae sp. = test: Antiviral activity against Herpes simplex virus assessed as inhibition of viral replication at 10 uM relative to control; format: functional
# Staphylococcus aureus [1] = test: Antimicrobial activity against methicillin-resistant Staphylococcus aureus isolate shhs-A1 by two-fold serial dilution method; format: functional
# How it was run: (§1)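 MIC by 2-fold serial broth dilution in Mueller-Hinton broth, following CLSI standard methods; panel run alongside S. aureus ATCC 29213 and E. faecalis ATCC 29212.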
# Staphylococcus aureus [2] = test: Antimicrobial activity against methicillin-resistant Staphylococcus aureus isolate 699 by two-fold serial dilution method; format: functional; how it was run: as §1
# Staphylococcus aureus [3] = test: Antimicrobial activity against methicillin-resistant Staphylococcus aureus isolate 1862 by two-fold serial dilution method; format: functional; how it was run: as §1
# Staphylococcus aureus [4] = test: Antimicrobial activity against Staphylococcus aureus ATCC 29213 by two-fold serial dilution method; format: functional
# How it was run: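 MIC measured by 2-fold serial broth dilution in Mueller-Hinton broth, following CLSI standard methods.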
# Enterococcus faecalis = test: Antimicrobial activity against Enterococcus faecalis ATCC 29212 by two-fold serial dilution method; format: functional; how it was run: as §1
# [5] = test system: Vesicular stomatitis virus; test: Antiviral activity against Vesicular stomatitis virus infected in African green monkey Vero cells after 16 hrs by fluorescence microscopy; format: functional, organism-based
SMILES,inhibition at 10 µM (Herpesviridae sp.) [%],MIC (Staphylococcus aureus [1]) [µg/mL],MIC (Staphylococcus aureus [2]) [µg/mL],MIC (Staphylococcus aureus [3]) [µg/mL],MIC (Staphylococcus aureus [4]) [µg/mL],MIC (Enterococcus faecalis) [µg/mL],IC50 [5] [µM]
C[C@H]1CC/C(O)=C2/C(=O)O[C@@]34C=C[C@]5(C1=O)[C@H](O)[C@@](C)(O[C@]235)[C@@H](C)C4,31,,,,,,
C[C@H]1CC/C(O)=C2/C(=O)O[C@]34C[C@H](C)[C@]5(C)O[C@]23[C@H](C1=O)[C@@H](S[C@H]1[C@H]2[C@H](O)[C@@]3(C)O[C@@]67/C(=C(/O)CC[C@H](C)C(=O)[C@H]16)C(=O)O[C@@]27C[C@@H]3C)[C@H]4[C@@H]5O,,16,16,16,32,32,24
C[C@H]1CCC(=O)C2=C3O[C@@]4(C)[C@@H](C)C[C@]3(OC2=O)[C@@H]([C@H](S[C@H]2[C@H]3[C@H](O)[C@@]5(C)O[C@@]67/C(=C(/O)CC[C@H](C)C(=O)[C@H]26)C(=O)O[C@@]37C[C@@H]5C)CC1=O)[C@@H]4O,,16,16,16,32,32,19
CC1(C)S[C@@H]2[C@H](NC(=O)[C@H](N)c3ccccc3)C(=O)N2[C@H]1C(=O)O [AMPICILLIN],,64,4,0.125,0.25,16,
CN[C@H](CC(C)C)C(=O)N[C@H]1C(=O)N[C@@H](CC(N)=O)C(=O)N[C@H]2C(=O)N[C@H]3C(=O)N[C@H](C(=O)N[C@H](C(=O)O)c4cc(O)cc(O)c4-c4cc3ccc4O)[C@H](O)c3ccc(c(Cl)c3)Oc3cc2cc(c3O[C@@H]2O[C@H](CO)[C@@H](O)[C@H](O)[C@H]2O[C@H]2C[C@](C)(N)[C@H](O)[C@H](C)O2)Oc2ccc(cc2Cl)[C@H]1O [VANCOMYCIN],,,0.125,0.125,0.25,0.25,
